Published values collected from several papers.
Cell line: OVCAR-3
Observed: cell growth or viability

CC/C(=C(\c1ccccc1)c1ccc(OCCN(C)C)cc1)c1ccccc1 — EC90 (ATP luminescence; 72 h): 42900 nM
C[C@H]1O[C@@H](n2cc(F)c(=O)[nH]c2=O)[C@H](O)[C@@H]1O — IC50 (CCK-8; 48 h): > 50000 nM
COc1ccc(-c2ccc(-c3ccc(C(=N)N)nc3)s2)cc1 — GI50 (SRB): 1820 nM
COc1cc(OC)c(/C=C/S(=O)(=O)Nc2ccc(OC)c(N)c2)c(OC)c1 — IC50 (trypan blue; 96 h): 4 nM
Cc1ccc(C)c(COc2cc(NC(=O)c3ccc4c(c3)OCO4)ccc2N(C)S(C)(=O)=O)c1 — GI50 (SRB; 48 h): 39.6 nM
Cc1cc(C)n(C(=S)[S][Au][PH](CCCCCC[PH]([Au][S]C(=S)n2nc(C)cc2C)(c2ccccc2)c2ccccc2)(c2ccccc2)c2ccccc2)n1 — GI50: 648 nM
CC(C)C(=O)Nc1ccc([N+](=O)[O-])c(C(F)(F)F)c1 — IC50 (CCK-8; 48 h): 34100 nM
COc1ccc(C(=O)/C=C/c2cccc(Cl)c2Cl)cc1S(N)(=O)=O — inhibition (SRB; 10 µM): 156%
COc1cccc(Oc2ccccc2NC(=O)CNC(=O)c2cccc3ccccc23)c1 — GI50 (SRB; 48 h): 100 nM
CC(C)c1cc(-c2n[nH]c(=O)n2-c2ccc3c(ccn3C)c2)c(O)cc1O — IC50 (imaging; 24 h): 279 nM
O=C1CCC2(Oc3cccc4cccc(c34)O2)c2c(O)ccc(O)c21 — IC50 (resazurin; 72 h): > 25000 nM
COc1ccc(-c2ccc(-c3ccc(C(=N)N)nc3)s2)cc1Cl — GI50 (SRB): 1830 nM
COc1ccc(C(=O)/C=C/c2ccccc2Cl)cc1S(N)(=O)=O — inhibition (SRB; 10 µM): 9%
C[C@]12CC[C@@H]3c4ccc(O)cc4CC[C@H]3[C@@H]1CC[C@@H]2O — EC50 (ATP luminescence; 72 h): 27600 nM
COc1ccc(C(=O)/C=C/c2cccnc2)cc1S(N)(=O)=O — GI50 (SRB; 48 h): 10200 nM
CSc1ccc(/C=C2\C=C(CC(=O)NS(=O)(=O)C(F)(F)F)c3cc(F)ccc32)cc1 — EC50 (WST-1; 48 h): ~160000 nM
